Series [1] has as its target T1, Sodium channel protein type 9 subunit alpha (Homo sapiens, UniProt Q15858). Put plainly: Antagonist activity at 20% inactivated human sodium channel Nav1.7 expressed in human HEK293 cells by patch-clamp electrophysiological assay. Type of series: functional, cell-based. The gist of the method: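 Automated PatchXpress electrophysiology on hNav1.7 channels with an average 20% contribution from inactivated channels. Dose-response curves built from single-concentration tests on many cells. IC50 is the average of at least two determinations.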
On the technique in general: In patch-clamp work, channel activity is measured electrically.

The test system of series [2] is Liver microsomes. Put plainly: Metabolic stability in human liver microsomes after 15 mins. Type of series: ADME, Microsome. The settings on record: 0.25 h. On the technique in general: Liver microsomes are vesicles of endoplasmic reticulum, rich in cytochrome P450 enzymes.
The subject of series [3] is Liver microsomes. Nature of the series: Metabolic stability in rat liver microsomes after 15 mins. Type of series: ADME, Microsome. The settings on record: 0.25 h.
Series [4] is filed under the species Rattus norvegicus. Put plainly: Toxicity in rat assessed as complete reduction in rearing behavior by open field test. Type of series: organism-based. More on the design: scale not given: the % may be the effect or the level left. The note with it: in vivo.
For series [5], the system named is MDR1 (P-gp). Nature of the series: Apparent permeability across pig LLC-PK1 cells over expressing human MDR1 at 5 uM in presence 0.1 % BSA. The class given is ADME, cell-based, Sus scrofa. The method in brief:
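MDR1-LLC-PK1 pig kidney cells expressing human MDR1. Compound tested at 5 µM with 0.1% BSA. Permeability is the average of the apical-to-basolateral and basolateral-to-apical apparent permeability values.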

Series [6] deals with LLC-PK1. Nature of the series: Efflux ratio of permeability from […] side in pig LLC-PK1 cells over expressing human MDR1. Type of series: ADME, cell-based, Sus scrofa. The method in brief:
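Pig kidney LLC-PK1 cells expressing human MDR1. Compound tested in the presence of 0.1% BSA. Apparent permeability was measured in both the apical-to-basolateral and basolateral-to-apical directions.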

The nature of series [7]: Solubility of the compound in simulated intestinal fluid. The class given is physicochemical.
Series [8] is described as follows: Ratio of drug level in brain to plasma in ip dosed rat. The class given is ADME, organism-based. The settings on record: brain and plasma, read-out: BPR.
A short description of series [9]: Solubility of the compound in 0.01 N HCl. Type of series: physicochemical.
Series [10] has as its target Voltage-gated inwardly rectifying potassium channel KCNH2 (Homo sapiens, UniProt Q12809). Nature of the series: Displacement of dofetilide from human ERG.
Series [11] concerns the target T1, Sodium channel protein type 9 subunit alpha. Put plainly: Antagonist activity at non-inactivated human sodium channel Nav1.7 expressed in human HEK293 cells by manual patch-clamp electrophysiological assay. The class given is functional, cell-based. The gist of the method: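 Manual electrophysiology on fully noninactivated hNav1.7 with holding voltage set to -140 mV. […] Values are the average of at least two determinations.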

The species named for series [12] is Rattus norvegicus. Nature of the series: Toxicity in rat assessed as reduction in total basic movement by open field test. Type of series: organism-based. Also on record: scale not given: the % may be the effect or the level left. The settings on record: in vivo.
Series [13] concerns the target T1, Sodium channel protein type 9 subunit alpha. Nature of the series: Antagonist activity at 20% inactivated human sodium channel Nav1.7 expressed in human HEK293 cells by manual patch-clamp electrophysiological assay. The class given is functional, cell-based. The gist of the method: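 Manual electrophysiology on hNav1.7; holding voltage set, and adjusted as needed during the experiment, to give steady 20% inactivation. […] Values are the average of at least two determinations.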

Series [14] can be described thus: Volume of distribution at steady state in Sprague-Dawley rat at 0.5 mg/kg, iv. Type of series: ADME, organism-based. More on the design: dose 0.5 mg/kg, route intravenous. The note with it: in vivo, read-out: Vdss.
Series [15] can be described thus: Solubility of the compound in phosphate buffer saline. The class given is physicochemical. The note with it: phosphate buffered saline.
A short description of series [16]: Half life in Sprague-Dawley rat at 0.5 mg/kg, iv. Type of series: ADME, organism-based. More on the design: dose 0.5 mg/kg, route intravenous. The settings on record: in vivo.
In series [17] the target is Sodium channel protein type 5 subunit alpha (Homo sapiens, UniProt Q14524). Nature of the series: Antagonist activity at partially inactivated human sodium channel Nav1.5 expressed in human HEK293 cells by patch-clamp electrophysiological assay. The class given is functional, cell-based.
Sodium channel protein type 5 subunit alpha, sequence (Q14524 whole entry): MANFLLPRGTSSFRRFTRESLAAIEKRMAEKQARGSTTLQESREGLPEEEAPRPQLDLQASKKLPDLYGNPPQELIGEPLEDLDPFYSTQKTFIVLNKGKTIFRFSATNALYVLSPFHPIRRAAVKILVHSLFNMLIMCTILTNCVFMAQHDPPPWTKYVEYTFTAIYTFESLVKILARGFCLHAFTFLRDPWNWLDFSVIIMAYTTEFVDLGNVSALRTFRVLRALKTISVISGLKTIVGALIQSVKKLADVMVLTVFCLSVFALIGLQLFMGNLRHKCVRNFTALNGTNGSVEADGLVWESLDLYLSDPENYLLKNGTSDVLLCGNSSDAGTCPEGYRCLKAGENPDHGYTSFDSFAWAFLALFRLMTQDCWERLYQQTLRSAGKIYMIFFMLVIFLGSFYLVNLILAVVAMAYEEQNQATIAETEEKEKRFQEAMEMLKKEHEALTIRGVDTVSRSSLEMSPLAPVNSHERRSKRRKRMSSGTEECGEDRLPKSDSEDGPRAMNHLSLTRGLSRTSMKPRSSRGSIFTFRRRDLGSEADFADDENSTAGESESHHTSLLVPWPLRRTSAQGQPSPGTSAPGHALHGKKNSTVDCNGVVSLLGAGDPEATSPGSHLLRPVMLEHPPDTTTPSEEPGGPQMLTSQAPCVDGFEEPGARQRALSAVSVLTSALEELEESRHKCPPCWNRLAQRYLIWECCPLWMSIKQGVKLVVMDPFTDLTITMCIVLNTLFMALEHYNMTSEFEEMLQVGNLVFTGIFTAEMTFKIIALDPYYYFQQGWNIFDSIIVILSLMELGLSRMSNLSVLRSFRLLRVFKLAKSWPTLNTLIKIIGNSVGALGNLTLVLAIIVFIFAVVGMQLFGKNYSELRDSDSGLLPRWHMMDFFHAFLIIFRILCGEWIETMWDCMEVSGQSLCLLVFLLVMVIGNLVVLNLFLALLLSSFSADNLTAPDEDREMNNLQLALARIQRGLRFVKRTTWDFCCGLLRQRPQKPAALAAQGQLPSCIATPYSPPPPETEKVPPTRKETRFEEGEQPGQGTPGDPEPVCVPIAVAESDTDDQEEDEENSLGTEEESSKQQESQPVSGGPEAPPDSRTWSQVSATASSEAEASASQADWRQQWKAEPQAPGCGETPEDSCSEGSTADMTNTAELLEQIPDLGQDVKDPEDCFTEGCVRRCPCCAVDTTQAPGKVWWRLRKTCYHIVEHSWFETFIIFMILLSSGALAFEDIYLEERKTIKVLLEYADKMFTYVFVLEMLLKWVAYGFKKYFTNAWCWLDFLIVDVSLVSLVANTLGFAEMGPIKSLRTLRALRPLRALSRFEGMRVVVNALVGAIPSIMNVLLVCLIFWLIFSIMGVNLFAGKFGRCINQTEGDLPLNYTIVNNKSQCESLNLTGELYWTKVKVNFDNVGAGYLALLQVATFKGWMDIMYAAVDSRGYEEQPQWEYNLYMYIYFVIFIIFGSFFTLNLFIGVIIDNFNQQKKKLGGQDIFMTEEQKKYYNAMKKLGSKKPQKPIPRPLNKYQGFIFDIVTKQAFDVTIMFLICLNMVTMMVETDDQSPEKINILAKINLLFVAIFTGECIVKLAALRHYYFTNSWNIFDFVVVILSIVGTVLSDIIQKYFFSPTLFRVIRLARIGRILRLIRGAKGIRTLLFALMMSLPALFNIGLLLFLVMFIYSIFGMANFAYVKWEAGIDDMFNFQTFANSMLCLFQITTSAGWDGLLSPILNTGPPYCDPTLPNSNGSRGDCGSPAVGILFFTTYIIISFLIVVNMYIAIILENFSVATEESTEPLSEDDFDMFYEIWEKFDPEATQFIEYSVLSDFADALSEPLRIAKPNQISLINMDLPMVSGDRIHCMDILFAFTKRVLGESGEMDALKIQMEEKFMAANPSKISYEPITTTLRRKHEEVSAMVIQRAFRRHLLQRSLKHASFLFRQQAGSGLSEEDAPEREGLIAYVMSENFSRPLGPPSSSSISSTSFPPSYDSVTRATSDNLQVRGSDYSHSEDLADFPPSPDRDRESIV
Series [18] can be described thus: Clearance in Sprague-Dawley rat at 0.5 mg/kg, iv. Also on record: dose 0.5 mg/kg, route intravenous. The class given is ADME, organism-based. The note with it: in vivo.
Series [19] deals with Hepatocyte. Put plainly: Drug metabolism in rat hepatocytes assessed as glucuronide adduct formation at 18.7 mins. Type of series: ADME, cell-based. The settings on record: 0.311667 h.

pIC50, pKi: −log10 of the molar value. Values after ≈ are worked out from the molar mass of the structure shown. A value given as a limit tells only on which side of the number the result lay.

The text below walks through data of ChEMBL document CHEMBL1938353, “Discovery and optimization of aminopyrimidinones as potent and state-dependent Nav1.7 antagonists” (Bioorg Med Chem Lett, 2012).

T1 sequence (Q15858 whole entry): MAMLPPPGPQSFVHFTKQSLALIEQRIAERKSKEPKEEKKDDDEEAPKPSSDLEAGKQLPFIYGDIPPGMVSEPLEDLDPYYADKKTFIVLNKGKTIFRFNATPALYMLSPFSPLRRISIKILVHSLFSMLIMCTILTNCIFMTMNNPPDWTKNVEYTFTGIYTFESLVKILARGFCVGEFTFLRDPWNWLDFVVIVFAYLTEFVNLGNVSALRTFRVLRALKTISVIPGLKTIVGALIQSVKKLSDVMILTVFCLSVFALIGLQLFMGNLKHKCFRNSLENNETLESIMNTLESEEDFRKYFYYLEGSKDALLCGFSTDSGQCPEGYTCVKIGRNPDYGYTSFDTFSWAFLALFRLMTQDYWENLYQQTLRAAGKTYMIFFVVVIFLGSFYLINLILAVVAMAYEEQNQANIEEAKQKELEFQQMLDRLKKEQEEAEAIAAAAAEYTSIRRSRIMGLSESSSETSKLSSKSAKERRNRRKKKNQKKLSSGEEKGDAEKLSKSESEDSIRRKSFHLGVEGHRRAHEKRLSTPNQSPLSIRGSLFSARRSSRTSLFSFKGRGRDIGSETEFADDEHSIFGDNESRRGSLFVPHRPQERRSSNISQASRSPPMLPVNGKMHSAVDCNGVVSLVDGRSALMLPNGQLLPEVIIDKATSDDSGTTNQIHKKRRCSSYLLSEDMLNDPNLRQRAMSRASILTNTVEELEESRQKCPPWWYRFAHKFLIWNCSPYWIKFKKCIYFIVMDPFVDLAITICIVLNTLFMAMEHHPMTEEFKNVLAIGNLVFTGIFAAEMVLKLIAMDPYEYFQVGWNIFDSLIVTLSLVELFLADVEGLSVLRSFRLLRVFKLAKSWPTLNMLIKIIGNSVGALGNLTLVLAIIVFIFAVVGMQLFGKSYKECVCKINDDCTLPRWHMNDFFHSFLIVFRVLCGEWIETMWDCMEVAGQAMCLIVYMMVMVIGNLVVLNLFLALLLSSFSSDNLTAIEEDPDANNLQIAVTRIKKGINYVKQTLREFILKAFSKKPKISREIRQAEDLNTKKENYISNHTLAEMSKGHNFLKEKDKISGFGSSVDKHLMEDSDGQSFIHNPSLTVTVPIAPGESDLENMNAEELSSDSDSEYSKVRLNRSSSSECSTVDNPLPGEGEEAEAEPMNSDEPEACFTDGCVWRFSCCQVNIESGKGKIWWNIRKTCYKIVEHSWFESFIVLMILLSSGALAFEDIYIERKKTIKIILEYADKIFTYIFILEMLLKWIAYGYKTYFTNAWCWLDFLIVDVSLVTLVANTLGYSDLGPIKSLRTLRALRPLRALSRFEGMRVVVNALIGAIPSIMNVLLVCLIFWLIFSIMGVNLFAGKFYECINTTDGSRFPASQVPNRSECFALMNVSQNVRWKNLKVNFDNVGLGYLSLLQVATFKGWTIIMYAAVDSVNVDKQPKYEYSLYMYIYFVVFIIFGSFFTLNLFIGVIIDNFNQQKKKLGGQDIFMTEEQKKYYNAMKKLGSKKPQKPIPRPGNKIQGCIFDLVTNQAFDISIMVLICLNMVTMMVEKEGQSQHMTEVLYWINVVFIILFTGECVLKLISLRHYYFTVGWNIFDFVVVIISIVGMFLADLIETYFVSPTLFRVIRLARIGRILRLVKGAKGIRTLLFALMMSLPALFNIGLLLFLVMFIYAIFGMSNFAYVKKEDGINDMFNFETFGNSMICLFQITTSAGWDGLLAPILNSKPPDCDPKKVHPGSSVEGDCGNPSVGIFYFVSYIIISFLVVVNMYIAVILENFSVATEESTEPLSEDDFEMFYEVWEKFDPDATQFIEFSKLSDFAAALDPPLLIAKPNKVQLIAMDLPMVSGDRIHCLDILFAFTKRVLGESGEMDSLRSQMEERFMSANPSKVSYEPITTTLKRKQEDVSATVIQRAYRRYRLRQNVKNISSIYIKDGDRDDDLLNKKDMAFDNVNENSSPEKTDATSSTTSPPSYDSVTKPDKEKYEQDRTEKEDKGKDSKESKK
Voltage-gated inwardly rectifying potassium channel KCNH2, sequence (Q12809 whole entry): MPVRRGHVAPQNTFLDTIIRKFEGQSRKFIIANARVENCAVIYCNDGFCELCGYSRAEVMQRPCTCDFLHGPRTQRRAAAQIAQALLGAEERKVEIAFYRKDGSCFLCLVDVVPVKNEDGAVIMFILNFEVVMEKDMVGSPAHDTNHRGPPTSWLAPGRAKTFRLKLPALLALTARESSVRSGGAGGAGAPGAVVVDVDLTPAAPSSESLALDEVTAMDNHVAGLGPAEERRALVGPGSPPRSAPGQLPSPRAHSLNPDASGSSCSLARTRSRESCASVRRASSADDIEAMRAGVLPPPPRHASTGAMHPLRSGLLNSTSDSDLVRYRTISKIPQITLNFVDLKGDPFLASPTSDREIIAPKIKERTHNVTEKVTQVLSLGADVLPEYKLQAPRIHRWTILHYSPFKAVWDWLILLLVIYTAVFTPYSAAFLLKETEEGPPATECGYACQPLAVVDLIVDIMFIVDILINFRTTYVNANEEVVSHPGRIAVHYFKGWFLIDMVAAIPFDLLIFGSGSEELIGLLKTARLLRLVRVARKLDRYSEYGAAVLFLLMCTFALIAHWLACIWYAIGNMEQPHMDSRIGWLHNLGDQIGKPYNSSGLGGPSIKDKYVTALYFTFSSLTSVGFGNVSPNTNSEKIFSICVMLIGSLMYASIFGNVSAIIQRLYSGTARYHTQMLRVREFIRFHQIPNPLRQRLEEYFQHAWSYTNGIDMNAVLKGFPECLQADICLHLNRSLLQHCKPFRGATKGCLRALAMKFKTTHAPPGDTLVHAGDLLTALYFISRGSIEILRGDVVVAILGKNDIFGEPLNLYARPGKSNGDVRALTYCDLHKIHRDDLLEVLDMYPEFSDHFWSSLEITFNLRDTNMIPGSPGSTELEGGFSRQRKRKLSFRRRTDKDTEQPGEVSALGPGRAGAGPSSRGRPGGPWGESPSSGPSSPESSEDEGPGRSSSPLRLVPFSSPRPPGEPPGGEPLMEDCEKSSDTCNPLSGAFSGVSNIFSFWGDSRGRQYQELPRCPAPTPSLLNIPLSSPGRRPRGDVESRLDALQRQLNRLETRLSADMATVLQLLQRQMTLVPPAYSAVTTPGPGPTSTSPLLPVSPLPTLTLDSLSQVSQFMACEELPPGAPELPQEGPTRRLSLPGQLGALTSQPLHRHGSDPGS

Take `CC(=O)Nc1cc(=O)[nH]c(SCc2ccc(C(C)(C)C)cc2)n1`: the pIC50 (as a rule, the negative decadic logarithm of the IC50, by convention in mol/L) in series [1] was 5.92. The Stability entry in series [2] and in [3] was “Unstable” in each case.
Turning to `Cn1c(SCc2ccc(C(C)(C)C)cc2)nc(N)cc1=O`, the Activity is recorded as 98% in [4] and 81% in [12]. Moreover, in series [5], the Papp (in general, a coefficient for how fast a substance crosses the barrier) at 5 µM was 16 ×10⁻⁶ cm/s. The pIC50 is 6.38 in series [1], 6.30 in [11], 7.10 in series [13] and 6.70 in series [17]. Besides, the Ratio in series [6] was 1. For the same compound, the results for the solubility in [7], in [9] and in series [15] were 14 µg/mL (≈ 46.1 µM), 1 µg/mL (≈ 3.3 µM) and 10 µg/mL (≈ 33 µM), respectively. Moreover, the Kp in series [8] amounted to 3.3. In addition, the pKi (usually the negative decadic logarithm of the Ki, by convention in mol/L) in [10] was under 4.82. Also, in series [14], the Vd was found to be 2.6 L/kg. Also, the half-life (in general, the time needed for the level to fall by half in the phase considered) in series [16] is 3.9 h. Further, the clearance (as a rule, a measure of how efficiently the substance is removed, as volume per time) in series [18] is 18.3 mL/min/kg.
On to `CC(C)(C)c1ccc(CSc2nc(N)c(Cl)c(=O)[nH]2)cc1`, for which the pIC50 in [1] is 5.37.
As for `CC(C)(C)OC(=O)Nc1cc(=O)[nH]c(SCc2ccc(C(C)(C)C)cc2)n1`, the pIC50 in series [1] was 5.11.
Regarding `CC(C)(C)c1ccc(CSc2nc(N)c(N)c(=O)[nH]2)cc1`, the pIC50 in series [1] is under 4.52.
Regarding `Cn1c(N)cc(=O)nc1SCc1ccc(C(C)(C)C)cc1`, the pIC50 in series [1] is under 4.52.
Still for that read-out and setting: the result for `COc1cc(N)nc(SCc2ccc(C(C)(C)C)cc2)n1` reads under 4.52.
The same measure, in the same setting: in the case of `CC(C)CSc1nc(N)cc(=O)[nH]1` it was under 4.52; in that of `CC(C)(C)c1ccc(CSc2nc3[nH]cnc3c(=O)[nH]2)cc1`, under 4.52; in that of `CS(=O)(=O)c1ccc(CSc2nc(N)cc(=O)[nH]2)cc1`, under 4.52.
The same measure, in the same setting: in the case of `CC(C)(C)c1ccc(CSc2nc(O)cc(=O)[nH]2)cc1` it was under 4.52; in that of `Nc1cc(=O)[nH]c(SCc2ccc(OC(F)(F)F)cc2)n1`, 5.66.
In the case of `N#Cc1ccc(CSc2nc(N)cc(O)n2)cc1`, the pIC50 in [1] is under 4.52.
In series [1], `CC(C)(C)c1ccc(CSc2nc(NS(C)(=O)=O)cc(=O)[nH]2)cc1` showed a negative-log IC50 (pIC50) of under 4.52.
With `CCCCCCCSc1nc(N)cc(=O)[nH]1`, the Papp at 5 µM in series [5] worked out at 21 ×10⁻⁶ cm/s. Also, the pIC50 in [1] was 6.03; in series [11], 5.85; in series [13], 6.40; in series [17], 5.92. Moreover, the Ratio in [6] stood at 1.1. For the same compound, the solubility (in general, the dissolved amount per volume that the medium holds) was 14 µg/mL (≈ 58 µM) in series [7], 3 µg/mL (≈ 12.4 µM) in series [9] and 2 µg/mL (≈ 8.29 µM) in series [15]. In addition, in series [10], the pKi was under 4.82. In series [14], the Vd is 1.3 L/kg. Moreover, the half-life in series [16] is 0.25 h. Moreover, the clearance in series [18] was 108 mL/min/kg.
`CC(C)(C)c1ccc(CSc2nc(NC(=O)C3CC3)cc(=O)[nH]2)cc1` had a pIC50 in series [1] of 5.60. The Stability result in series [2] and in [3] was “Unstable” each time.
In series [1], `CC(C)(C)c1ccc(CSc2nccc(=O)[nH]2)cc1` showed a pIC50 of under 4.52.
For `CC(C)(C)c1ccc(CSc2nc(N)cc(O)n2)cc1`, in [5], the Papp at 5 µM stood at 27 ×10⁻⁶ cm/s. Besides, the pIC50 in series [1] was 6.17; in [11], 5.66; in series [13], 6.47; in [17] it was 6.52. Besides, the solubility in series [7] is 67 µg/mL (≈ 232 µM); in series [9] it was 4 µg/mL (≈ 13.8 µM); in series [15], 5 µg/mL (≈ 17.3 µM). The Vd in series [14] stood at 7.9 L/kg. Besides, the Drug metabolism entry in series [19] is recorded as “Active”. Further, the half-life in series [16] was 2.7 h. In series [18], the clearance is 85 mL/min/kg.
As to `Nc1cc(=O)[nH]c(SCc2ccc(Cl)cc2)n1`, the pIC50 in series [1] is 5.33.
